Published values pooled from the literature.
Each line is one published result; the experiments were not run side by side.
Target: cAMP-dependent protein kinase catalytic subunit alpha (PRKACA, Homo sapiens, UniProt P17612)

The inhibition of `Cn1cc(-c2cccc(N3CCc4c(sc5c4CC(C)(C)C5)C3=O)c2CO)cc(Nc2ccncn2)c1=O` is reported as -3% (enzyme activity; inhibitor; 1 µM).
`O=c1[nH]c2ccccc2n1C1CCN(Cc2ccc(-c3[nH]c4cc5ncnc5cc4nc3-c3ccccc3)cc2)CC1` has a remaining signal of 106% (cell-free assay; 0.5 µM).
The inhibition of `C#Cc1n[nH]c2c(-c3cn([C@@H](C)c4ccccc4)c(=O)[nH]c3=O)cc(F)cc12` is reported as 0% (enzyme activity; inhibitor; 0.1 µM).
With `Nc1ncnc2c1ncn2[C@@H]1O[C@H](COP(=O)(O)OP(=O)(O)OP(=O)(O)O)[C@@H](O)[C@H]1O` the Km was 16.9 µM (enzyme activity; substrate; pH 7.4).
`Cc1nn(C)cc1-c1nc2c(N3CCN(Cc4ccc(Cl)cc4)CC3)c(Cl)cnc2[nH]1` gave a remaining binding of 57% (binding; competition with immobilised ligand; 1 µM).
`Cn1cc(-c2cc(F)cc(N3CCn4c(cc5c4CCCC5)C3=O)c2CO)cc(Nc2ccc(N3CCN(C4COC4)CC3)cn2)c1=O` has an inhibition of 6% (enzyme activity; inhibitor; 0.1 µM).
With `C#Cc1n[nH]c2c(-c3cn(C(C)c4ccccn4)c(=O)[nH]c3=O)cc(F)cc12` (stereo not shown) the inhibition was 15.6% (enzyme activity; inhibitor; 1 µM).
The remaining binding of `Cn1cncc1[C@@](O)(COc1ccc(C#N)cc1-c1ccc(OC(F)(F)F)cc1)c1ccc(C#N)cc1` is reported as 94% (cell-free assay; competition with immobilised ligand; 1 µM).
For `COc1ncccc1-c1cnn2ccc(N3CCN(C(=O)OC(C)C)CC3)nc12`, the remaining binding was 66% (binding; competition with immobilised ligand; 1 µM).
The remaining binding of `Nc1ncc(-c2nc(N3CCOCC3)nc(N3CCOCC3)n2)c(C(F)F)n1` is reported as 85% (binding; competition with immobilised ligand; 10 µM).
